Data: ChEMBL document CHEMBL1221337, “The unsaturated acyclic nucleoside analogues bearing a sterically constrained (Z)-4'-benzamido-2'-butenyl moiety: Synthesis, X-ray crystal structure study, cytostatic and antiviral activity evaluations” (Bioorg Med Chem, 2010)
pIC50: −log10 of the molar value. Activity calls are given as the source filed them. The calls are words filed in the database; no cut-off is given here.

Legend:
Vaccinia virus = test: Antiviral activity against Vaccinia virus infected in HEL cells assessed as inhibition of virus-induced cytopathicity; assay type: functional, organism-based; conditions: Orthopoxvirus vaccinia
MIA PaCa-2 = test: Cytotoxicity against human MIAPaCa2 cells after 72 hrs by MTT assay; assay type: functional, cell-based; conditions: MIA PaCa-2, 72 h
How it was run: (§1)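 Adherent cells were plated at 3000–6000 cells/well on day 0, according to doubling time. Compound was added as five 10-fold dilutions (1 × 10⁻⁸–1 × 10⁻⁴ M), with DMSO ≤0.1%, and incubated 72 h. Read-out was MTT absorbance converted to percentage growth versus untreated wells on the same plate. IC50 was obtained by linear regression between bracketing concentrations; the highest concentration was reported as ">" if not reached. Quadruplicates, three experiments.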

[1] = system: Vesicular stomatitis virus; test: Antiviral activity against Vesicular stomatitis virus infected in human HeLa cells assessed as inhibition of virus-induced cytopathicity; assay type: functional, organism-based
How it was run: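 Confluent HeLa cultures were infected with 100 CCID50 of virus. Unadsorbed virus was removed after 1 h, and compound was added at serial concentrations (200, 40, 8…). Viral cytopathic effect was read when untreated virus-infected control wells reached full cytopathicity.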

HEp-2 = test: Cytotoxicity against human Hep2 cells after 72 hrs by MTT assay; assay type: functional, cell-based; conditions: HEp-2, 72 h; how it was run: as §1
Human alphaherpesvirus 2 = test: Antiviral activity against HSV2 G infected in HEL cells assessed as inhibition of virus-induced cytopathicity; assay type: functional, organism-based; conditions: strain G
How it was run: (§2)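 Confluent cell monolayers in 96-well plates were inoculated with 100 CCID50 of virus. After 1 h adsorption, residual virus was removed. Cultures were then incubated with test compound at varying concentrations (200, 40, 8... µM). Viral cytopathicity was scored once it reached completion in untreated infected controls. Host cells: HEL for HSV-1 KOS and HSV-2 G; Vero for the Vero lines; HeLa for the HeLa lines.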

Influenza B virus = test: Antiviral activity against influenza B virus infected in MDCK cells assessed as inhibition of virus-induced cytopathicity; assay type: functional, organism-based
How it was run: (§3)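 MDCK cells, nearly confluent in microtiter plates, were infected with 100 CCID50 per well. After 1 h adsorption, the inoculum was washed off. Cells were incubated with graded compound concentrations (200, 40, 8…). Cytopathicity was recorded at completion in untreated infected controls.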

[2] = Cytotoxicity against human WI38 cells after 72 hrs by MTT assay; assay type: cell-based; conditions: WI-38, 72 h; how it was run: as §1
Vero = test: Cytotoxicity against african green monkey Vero cells assessed as cell viability after 3 days by coulter counting; assay type: cell-based; conditions: chlorocebus sabaeus, 72 h
MCF7 = test: Cytotoxicity against human MCF7 cells after 72 hrs by MTT assay; assay type: functional, cell-based; conditions: MCF7, 72 h; how it was run: as §1
Influenza A virus = test: Antiviral activity against influenza A virus H1N1; H3N2 infected in MDCK cells assessed as inhibition of virus-induced cytopathicity; assay type: functional, organism-based; how it was run: as §3
Sindbis virus = test: Antiviral activity against Sindbis virus infected in Vero cells assessed as inhibition of virus-induced cytopathicity; assay type: functional, organism-based; how it was run: as §2
HeLa [3] = test: Cytotoxicity against human HeLa cells after 72 hrs by MTT assay; assay type: functional, cell-based; how it was run: as §1
Coxsackievirus B4 [4] = test: Antiviral activity against Coxsackievirus B4 infected in Vero cells assessed as inhibition of virus-induced cytopathicity; assay type: functional, organism-based; how it was run: as §2
[5] = system: Vesicular stomatitis virus; test: Antiviral activity against Vesicular stomatitis virus infected in HEL cells assessed as inhibition of virus-induced cytopathicity; assay type: functional, organism-based
HeLa [6] = test: Cytotoxicity against human HeLa cells assessed as cell viability after 3 days by coulter counting; assay type: cell-based; conditions: 72 h
HEL = test: Cytotoxicity against HEL cells assessed as cell viability after 3 days by coulter counting; assay type: cell-based; conditions: human, 72 h
How it was run: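 HEL cells were seeded at 5 × 10³ cells/well and allowed to proliferate 24 h. Medium with test compound at different concentrations was then added, and cells were incubated 3 days at 37 °C. Cell number was counted by Coulter counter. CC50 (50% reduction in cell number versus untreated controls) was read from plots of cell number (% of control) against concentration.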

SW-620 = test: Cytotoxicity against human SW620 cells after 72 hrs by MTT assay; assay type: functional, cell-based; conditions: SW-620, 72 h; how it was run: as §1
Coxsackievirus B4 [7] = test: Antiviral activity against Coxsackievirus B4 infected in human HeLa cells assessed as inhibition of virus-induced cytopathicity; assay type: functional, organism-based; how it was run: as §2
SK-BR-3 = test: Cytotoxicity against human SK-BR-3 cells after 72 hrs by MTT assay; assay type: functional, cell-based; conditions: SK-BR-3, 72 h; how it was run: as §1
Punta Toro virus = test: Antiviral activity against Punta Toro virus infected in Vero cells assessed as inhibition of virus-induced cytopathicity; assay type: functional, organism-based; how it was run: as §2
Human alphaherpesvirus 1 = test: Antiviral activity against HSV1 KOS infected in HEL cells assessed as inhibition of virus-induced cytopathicity; assay type: functional, organism-based; how it was run: as §2
[8] = system: Mammalian orthoreovirus 1; test: Antiviral activity against Reovirus 1 infected in Vero cells assessed as inhibition of virus-induced cytopathicity; assay type: functional, organism-based; how it was run: as §2
MDCK = test: Cytotoxicity against MDCK cells assessed as cell viability after 3 days by coulter counting; assay type: cell-based, Canis lupus familiaris; conditions: dog, 72 h
[9] = system: Respiratory syncytial virus; test: Antiviral activity against Respiratory syncytial virus infected in human HeLa cells assessed as inhibition of virus-induced cytopathicity; assay type: functional, organism-based; how it was run: as §2
Human respirovirus 3 = test: Antiviral activity against Parainfluenza 3 infected in Vero cells assessed as inhibition of virus-induced cytopathicity; assay type: functional, organism-based; how it was run: as §2

Compound | inhibition (Vaccinia virus) | pIC50 (MIA PaCa-2) | inhibition [1] | pIC50 (HEp-2) | inhibition (Human alphaherpesvirus 2) | inhibition (Influenza B virus) | pIC50 [2] | Activity (Vero) | pIC50 (MCF7) | inhibition (Influenza A virus) | inhibition (Sindbis virus) | pIC50 (HeLa [3]) | inhibition (Coxsackievirus B4 [4]) | inhibition [5] | Activity (HeLa [6]) | Activity (HEL) | pIC50 (SW-620) | inhibition (Coxsackievirus B4 [7]) | pIC50 (SK-BR-3) | inhibition (Punta Toro virus) | other results
O=C(NC/C=C\Cn1cc(C(F)(F)F)c(=O)[nH]c1=O)c1ccccc1 | inactive | < 4.00 | inactive | < 4.00 | inactive | inactive | < 4.00 | Non-toxic | < 4.00 | inactive | inactive | < 4.00 | inactive | inactive | Non-toxic | Non-toxic | < 4.00 | inactive | < 4.00 | inactive | inhibition (Human alphaherpesvirus 1): inactive; inhibition [8]: inactive; Activity (MDCK): Non-toxic; inhibition [9]: inactive; inhibition (Human respirovirus 3): inactive
O=C(NC/C=C\Cn1ccc(=O)[nH]c1=O)c1ccccc1 | inactive | < 4.00 | inactive | < 4.00 | inactive | inactive | 5.18 | Non-toxic | < 4.00 | inactive | inactive | 5.31 | inactive | inactive | Non-toxic | Non-toxic | < 4.00 | inactive | < 4.00 | inactive | inhibition (Human alphaherpesvirus 1): inactive; inhibition [8]: inactive; Activity (MDCK): Non-toxic; inhibition [9]: inactive; inhibition (Human respirovirus 3): inactive
Nc1ncnc2c1ncn2C/C=C\CNC(=O)c1ccccc1 | inactive | < 4.00 | inactive | < 4.00 | inactive | inactive | < 4.00 | Non-toxic | < 4.00 | inactive | inactive | < 4.00 | inactive | inactive | Non-toxic | Non-toxic | < 4.00 | inactive | < 4.00 | inactive | inhibition (Human alphaherpesvirus 1): inactive; inhibition [8]: inactive; Activity (MDCK): Non-toxic; inhibition [9]: inactive; inhibition (Human respirovirus 3): inactive
Nc1nc(=O)n(C/C=C\CNC(=O)c2ccc(F)cc2)cc1F | inactive | < 4.00 | inactive | 4.49 | inactive | inactive | < 4.00 | Non-toxic | < 4.00 | inactive | inactive | < 4.00 | inactive | inactive | Non-toxic | Non-toxic | < 4.00 | inactive | < 4.00 | inactive | inhibition (Human alphaherpesvirus 1): inactive; inhibition [8]: inactive; Activity (MDCK): Non-toxic; inhibition [9]: inactive; inhibition (Human respirovirus 3): inactive
Nc1nc(=O)n(C/C=C\CNC(=O)c2ccccc2)cc1F | inactive | < 4.00 | inactive | < 4.00 | inactive | inactive | 4.30 | Non-toxic | 4.46 | inactive | inactive | 4.14 | inactive | inactive | Non-toxic | Non-toxic | < 4.00 | inactive | < 4.00 | inactive | inhibition (Human alphaherpesvirus 1): inactive; inhibition [8]: inactive; Activity (MDCK): Non-toxic; inhibition [9]: inactive; inhibition (Human respirovirus 3): inactive
